From PMC11831733 (RSC Advances, 2025) come the findings set out here.

In brackets after ≈: the same amount, converted by molar mass.

One data set is described as follows: in vitro. The format is cell-based, African green monkey. The following applies: African green monkey, Cytotoxicity (IC50, μM) Vero.
The nature of data set [1]: Cytotoxicity, resazurin microplate assay. The format is cell-based. To be noted: human, MCF-7 cells (human breast cancer, ATCC HTC-22). In outline: (§1)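 Test compound and cell suspension were combined in triplicate wells and kept at 37 °C in humidified 5% CO2 for 3 d (MCF-7) or 5 d (NCI-H187). A 62.6 μg mL−1 resazurin solution was then added, followed by 4 h at 37 °C. Fluorescence was read bottom-mode at excitation 530 nm and emission 590 nm, and the blank was subtracted.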
For orientation: The colour change of resazurin is a common sign of viable cells or microbes.

Data set [2] relates to all cell lines tested (Plasmodium falciparum, mammalian, and fungal). Briefly: Antiproliferative activity over all cell lines tested. The format is cell-based. To be noted: P. falciparum, mammalian and fungal cells.
The nature of data set [3]: Cytotoxicity, resazurin microplate assay. The format is cell-based. To be noted: human, NCI-H187 cells (human small-cell lung cancer, ATCC CRL-5804). Put shortly:
as §1

Data set [4] relates to A. brassicicola (BCC 42724). Description: microbe, parasite or virus in culture. The format is cell-based. To be noted: Alternaria brassicicola, read-out: Anti-phytopathogenic fungal (MIC, μM) A. brassicicola.
The subject of a further data set is C. acutatum (BCC 58146). Briefly: microbe, parasite or virus in culture. The format is cell-based. The following applies: Colletotrichum acutatum, read-out: Anti-phytopathogenic fungal (MIC, μM) C. acutatum.
Data set [5] deals with Vero cells (African green monkey kidney fibroblast). Description: in vitro. The format is cell-based. The following applies: read-out: Cytotoxicity (IC50, μM) Vero.

The IC50 is the concentration at which inhibition is half-maximal. `CCC(=O)c1cc(OC)cc2oc3cc(C)cc(O)c3c(=O)c12` [Compound 4, 1-hydroxy-6-methoxy-3-methyl-8-propionylxanthone]: the IC50 at 4 d in “in vitro” was over 160 µM. In data set [1], this compound registered a half-inhibitory concentration (IC50) at 3 d of 42.5 µM. Also, the “antiproliferative activity profile (in words)” value in data set [2] is “active only against mammalian cell lines”. In addition, in data set [3], the IC50 at 5 d was over 160 µM. Also, the MIC (in data set [4]; in the data set on C. acutatum (BCC 58146)) was over 160 µM in each case.

For the compound `C[C@@H]1[C@H](O)[C@@H](C)/C=C/C=C/C=C/C=C/C=C/C=C/C=C/[C@H](O[C@@H]2O[C@H](C)[C@@H](O)[C@H](N)[C@@H]2O)C[C@@H]2O[C@](O)(C[C@@H](O)C[C@@H](O)[C@H](O)CC[C@@H](O)C[C@@H](O)CC(=O)O[C@H]1C)C[C@H](O)[C@H]2C(=O)O` [Amphotericin B, reference compound], the values for the MIC (in data set [4]; in the data set with C. acutatum (BCC 58146)) were 1.7 µM (≈ 1.57 µg/mL) and 3.4 µM (≈ 3.14 µg/mL), respectively.

`COc1cc(O)c2c(=O)c3c(O)cc(C)cc3oc2c1O` [Compound 1, 1,5,8-trihydroxy-6-methoxy-3-methylxanthone] returned an IC50 at 4 d in the data set “in vitro” of 58.9 µM. Further, the IC50 in data set [5] came to 58.9 µM. This compound came in with an IC50 at 3 d in data set [1] of over 174 µM. Also, the “antiproliferative activity profile (in words)” value in data set [2] is recorded as “active only against mammalian cell lines”. In data set [3], the IC50 at 5 d turned out to be 19 µM. The MIC (in data set [4]; in the data set with C. acutatum (BCC 58146)) was over 174 µM in each case.

In the data set “in vitro”, `O=C(O)CCC(=O)OCCc1ccccc1` [Compound 7, 4-oxo-4-phenethoxybutanoic acid] returned a 50% inhibitory concentration (IC50) at 4 d of over 225 µM. The same compound returned a concentration for half-maximal inhibition (IC50) at 3 d in data set [1] of over 225 µM. The same compound yielded an IC50 at 5 d in data set [3] of over 225 µM. Moreover, the MIC (in data set [4]; with C. acutatum (BCC 58146)) was over 225 µM in each case.

`COc1cccc2c1C(=O)c1c(O)c3c(c(O)c1C2=O)C[C@@](O)(C(=O)CO)C[C@@H]3O[C@H]1C[C@H](N)[C@H](O)[C@H](C)O1` [Doxorubicin, reference compound] gave an IC50 at 3 d in data set [1] of 11.9 µM. For the same compound, in data set [3], 0.2 µM corresponded to half-maximal inhibition (IC50 at 5 d).

Turning to `COc1cc(O)c2c(=O)c3c(O)cc(C)cc3oc2c1OC` [Compound 2, 1,8-dihydroxy-5,6-dimethoxy-3-methylxanthone], the IC50 at 4 d in “in vitro” is over 165 µM. In data set [1], the IC50 at 3 d is over 165 µM. In data set [3], this compound came in with an IC50 at 5 d of over 165 µM. Besides, the MIC (in data set [4]; in the data set on C. acutatum (BCC 58146)) was over 165 µM in each case.

In the case of `COc1cc2oc3cc(C)cc(O)c3c(=O)c2c(C)c1O` [Compound 3, 1,7-dihydroxy-6-methoxy-3,8-dimethylxanthone], the IC50 at 4 d in the data set “in vitro” was over 175 µM. In addition, the IC50 at 3 d in data set [1] was over 175 µM. This compound displayed an IC50 at 5 d in data set [3] of over 175 µM. The MIC (in data set [4]; in the data set with C. acutatum (BCC 58146)) was over 175 µM each time.
